These results are taken from ChEMBL document CHEMBL1817593, “C5'-Alkyl Substitution Effects on Digitoxigenin α-l-Glycoside Cancer Cytotoxicity” (ACS Med Chem Lett, 2011).

The structures appear in SMILES notation.

The test system of assay [1] is NCI-H460. The assay is described as follows: Cytotoxicity against human NCI-H460 cells assessed as cell viability at 25 nM after 48 hrs by MTT assay. In kind it is functional. The conditions noted are these: NCI-H460, 48 h, read-out: Activity. The gist of the method: (§1)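 Viability of NCI-H460 cells was measured by MTT (mitochondrial enzymatic activity) after 48 h exposure, within a dose series spanning 1 nM–10 μM. N = 9, analysed by two-way ANOVA.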
In general terms: Tetrazolium dyes change colour on reduction, which living cells bring about.

Assay [2] deals with NCI-H460. Nature of the assay: Cytotoxicity against human NCI-H460 cells assessed as cell death in serum free medium at 250 nM after 12 hrs by Hoechst 33342/propidium iodide staining based fluorescence microscopy. In kind it is functional. An outline of the steps: (§2)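 NCI-H460 human lung cancer cells exposed 12 h to 10 nM–10 μM drug, including a 50 nM single-concentration test. Nuclei were stained with Hoechst 33342 and necrotic cells with propidium iodide. Apoptotic cells were scored by condensed or fragmented blue nuclei and necrotic cells by red PI staining. Total cell death (apoptosis plus necrosis) was recorded; N = 6.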

For assay [3], the system named is NCI-H460. Nature of the assay: Cytotoxicity against human NCI-H460 cells assessed as cell death in serum free medium at 10000 nM after 12 hrs by Hoechst 33342/propidium iodide staining based fluorescence microscopy. Type of assay: functional. The gist of the method: as §2
Assay [4] has as its system NCI-H460. The assay is described as follows: Cytotoxicity against human NCI-H460 cells assessed as cell viability at 50 nM after 48 hrs by MTT assay. Type of assay: functional. The following applies: NCI-H460, 48 h, read-out: Activity. An outline of the steps:
as §1

In assay [5] the test system is NCI-H460. Nature of the assay: Cytotoxicity against human NCI-H460 cells assessed as cell death in serum free medium at 50 nM after 12 hrs by Hoechst 33342/propidium iodide staining based fluorescence microscopy. Type of assay: functional. An outline of the steps: as §2
Assay [6] deals with NCI-H460. The assay is described as follows: Cytotoxicity against human NCI-H460 cells assessed as cell death in serum free medium at 500 nM after 12 hrs by Hoechst 33342/propidium iodide staining based fluorescence microscopy. In kind it is functional. The gist of the method: as §2
The subject of assay [7] is NCI-H460. The assay is described as follows: Induction of apoptosis in human NCI-H460 cells in serum free medium at 50 nM after 12 hrs by Hoechst 33342/propidium iodide staining based fluorescence microscopy. Type of assay: functional. The gist of the method:
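NCI-H460 cells exposed to a single 50 nM concentration for 12 h. Cells stained with Hoechst 33342 and propidium iodide. Blue cells with condensed or fragmented nuclei were scored as apoptotic and red, ruptured cells as necrotic. Result given as % apoptotic cell death; N = 6, one-way ANOVA.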

In assay [8] the test system is NCI-H460. Nature of the assay: Growth inhibition of human NCI-H460 cells after 48 hrs by MTT assay. In kind it is functional. The gist of the method: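 NCI-H460 viability measured by MTT (mitochondrial enzymatic activity) after 48 h exposure at 1 nM to 10 μM. GI50 derived from dose-response curves, with N = 9 and two-way ANOVA. Values are the mean of three independent experiments with duplicate determinations.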

Assay [9] relates to NCI-H460. The assay is described as follows: Cytotoxicity against human NCI-H460 cells assessed as cell viability after 48 hrs by MTT assay. The conditions noted are these: NCI-H460, 48 h. In kind it is functional. The gist of the method:
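NCI-H460 cells were exposed to drug for 48 h, and viability was read by MTT as mitochondrial enzymatic activity. GI50 was derived from dose-response curves (1 nM–10 μM). Values are from three independent experiments with duplicate determinations, given with standard error of the mean.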

The subject of assay [10] is NCI-H460. The assay is described as follows: Cytotoxicity against human NCI-H460 cells assessed as cell viability at 500 nM after 48 hrs by MTT assay. Type of assay: functional. The following applies: NCI-H460, 48 h, read-out: Activity. An outline of the steps:
as §1

Assay [11] has as its system NCI-H460. The assay is described as follows: Cytotoxicity against human NCI-H460 cells assessed as cell viability at 1 nM after 48 hrs by MTT assay. Type of assay: functional. The following applies: NCI-H460, 48 h, read-out: Activity. An outline of the steps: as §1
For assay [12], the system named is NCI-H460. Nature of the assay: Cytotoxicity against human NCI-H460 cells assessed as cell death in serum free medium at 10 nM after 12 hrs by Hoechst 33342/propidium iodide staining based fluorescence microscopy. In kind it is functional. The gist of the method:
as §2

The subject of assay [13] is NCI-H460. Nature of the assay: Cytotoxicity against human NCI-H460 cells assessed as cell viability at 1000 nM after 48 hrs by MTT assay. In kind it is functional. The conditions noted are these: NCI-H460, 48 h, read-out: Activity. An outline of the steps:
as §1

Assay [14] deals with NCI-H460. Nature of the assay: Induction of apoptosis in human NCI-H460 cells in serum free medium after 12 hrs by Hoechst 33342/propidium iodide staining based fluorescence microscopy. Type of assay: functional, cell-based. The following applies: for IC50: NCI-H460, 12 h. An outline of the steps:
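NCI-H460 cells treated for 12 h at 10 nM to 10 μM. Total cell death (apoptosis plus necrosis) scored by Hoechst 33342/propidium iodide staining, with N = 6 and two-way ANOVA. IC50 obtained by nonlinear regression. Table values are the mean of three independent experiments with duplicate determinations.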

Assay [15] concerns NCI-H460. Nature of the assay: Cytotoxicity against human NCI-H460 cells assessed as cell death in serum free medium at 25 nM after 12 hrs by Hoechst 33342/propidium iodide staining based fluorescence microscopy. Type of assay: functional. An outline of the steps: as §2
Assay [16] has as its system NCI-H460. Nature of the assay: Cytotoxicity against human NCI-H460 cells assessed as cell death in serum free medium at 100 nM after 12 hrs by Hoechst 33342/propidium iodide staining based fluorescence microscopy. In kind it is functional. The gist of the method:
as §2

Assay [17] has as its system NCI-H460. Nature of the assay: Cytotoxicity against human NCI-H460 cells assessed as cell death in serum free medium at 1000 nM after 12 hrs by Hoechst 33342/propidium iodide staining based fluorescence microscopy. In kind it is functional. The gist of the method: as §2
The test system of assay [18] is NCI-H460. The assay is described as follows: Cytotoxicity against human NCI-H460 cells assessed as cell death in serum free medium at 75 nM after 12 hrs by Hoechst 33342/propidium iodide staining based fluorescence microscopy. Type of assay: functional. The gist of the method: as §2
Assay [19] relates to NCI-H460. The assay is described as follows: Cytotoxicity against human NCI-H460 cells assessed as cell viability at 10 nM after 48 hrs by MTT assay. In kind it is functional. The following applies: NCI-H460, 48 h, read-out: Activity. An outline of the steps:
as §1

For assay [20], the system named is NCI-H460. The assay is described as follows: Cytotoxicity against human NCI-H460 cells assessed as cell viability at 100 nM after 48 hrs by MTT assay. The conditions noted are these: NCI-H460, 48 h, read-out: Activity. Type of assay: functional. An outline of the steps:
as §1

For assay [21], the system named is NCI-H460. Nature of the assay: Ratio of digitoxin IC50 to compound IC50 for human NCI-H460 cells after 12 hrs by Hoechst 33342/propidium iodide staining based fluorescence microscopy. In kind it is functional.

In general, GI50 refers to the concentration that inhibits growth by half. As a reminder, the IC50 is the concentration needed to halve the response being measured. Consider `CCC[C@@H]1O[C@@H](O[C@H]2CC[C@@]3(C)[C@H](CC[C@@H]4[C@@H]3CC[C@]3(C)[C@@H](C5=CC(=O)OC5)CC[C@]43O)C2)[C@H](O)[C@H](O)[C@H]1O`, for which the viability at 0.025 µM in the assay on NCI-H460 [1] came out at 16.1%. In addition, the Activity with NCI-H460 [2] was 84.94%; with NCI-H460 [3] it was 100%; with NCI-H460 [5] it was 23.16%; in the assay with NCI-H460 [6] it was 100%; in the assay on NCI-H460 [7], 15.692%; in the assay on NCI-H460 [12], 15.86%. For the same molecule, the Activity entry in the assay on NCI-H460 [14] is “Dose-dependent effect”; in the assay with NCI-H460 [15] it was 20.15%; in the assay with NCI-H460 [16] it was 52.06%; with NCI-H460 [17], 100%; in the assay with NCI-H460 [18], 34.1%. For the same molecule, the viability at 0.05 µM with NCI-H460 [4] came to 9.27%. Besides, the GI50 entry in the assay on NCI-H460 [8] is “Dose-dependent effect”; with NCI-H460 [8] (NCI-H460, 48 h) it was 5 nM; in the assay with NCI-H460 [9], 4.88 nM. The viability at 0.5 µM in the assay with NCI-H460 [10] is 5.87%. The viability at 0.001 µM in the assay on NCI-H460 [11] was determined as 81.4%. Further, the viability at 1 µM with NCI-H460 [13] came to 5.81%. In addition, in the assay on NCI-H460 [14], the IC50 stood at 116 nM. In the assay with NCI-H460 [19], the viability at 0.01 µM came out at 39.3%. Further, in the assay with NCI-H460 [20], the viability at 0.1 µM stood at 7.06%.

On to `CC(C)[C@@H]1O[C@@H](O[C@H]2CC[C@@]3(C)[C@H](CC[C@@H]4[C@@H]3CC[C@]3(C)[C@@H](C5=CC(=O)OC5)CC[C@]43O)C2)[C@H](O)[C@H](O)[C@H]1O`, for which the viability at 0.025 µM in the assay with NCI-H460 [1] came out at 35%. Further, the Activity with NCI-H460 [2] amounted to 73.97%; in the assay with NCI-H460 [3], 100%; in the assay with NCI-H460 [5] it was 24.42%; in the assay with NCI-H460 [6], 100%; in the assay with NCI-H460 [7] it was 15.425%; with NCI-H460 [12] it was 12.81%. Also, the Activity entry in the assay with NCI-H460 [14] is “Dose-dependent effect”; with NCI-H460 [15], 19.33%; in the assay with NCI-H460 [16], 45.94%; with NCI-H460 [17] it was 100%; with NCI-H460 [18] it was 37.08%. In addition, the viability at 0.05 µM with NCI-H460 [4] was found to be 22.8%. Further, the GI50 entry was “Dose-dependent effect” with NCI-H460 [8]; 6 nM in the assay on NCI-H460 [8] (NCI-H460, 48 h); 6.32 nM with NCI-H460 [9]. For the same molecule, in the assay with NCI-H460 [10], the viability at 0.5 µM turned out to be 6.11%. Besides, the viability at 0.001 µM with NCI-H460 [11] was found to be 77.4%. Moreover, in the assay on NCI-H460 [13], the viability at 1 µM came out at 5.76%. Further, the IC50 with NCI-H460 [14] came to 130 nM. Also, the viability at 0.01 µM in the assay on NCI-H460 [19] stood at 47.3%. For the same molecule, in the assay with NCI-H460 [20], the viability at 0.1 µM stood at 9.88%.

Consider `C[C@@H]1O[C@@H](O[C@H]2CC[C@@]3(C)[C@H](CC[C@@H]4[C@@H]3CC[C@]3(C)[C@@H](C5=CC(=O)OC5)CC[C@]43O)C2)[C@H](O)[C@H](O)[C@H]1O`, for which the viability at 0.025 µM in the assay on NCI-H460 [1] was 8.72%. The Activity with NCI-H460 [2] is on record as 100%; with NCI-H460 [3], 100%; in the assay on NCI-H460 [5] it was 48.79%; in the assay on NCI-H460 [6] it was 100%; with NCI-H460 [7], 41.603%; with NCI-H460 [12] it was 16.47%. Further, the Activity result in the assay on NCI-H460 [14] is “Dose-dependent effect”; in the assay with NCI-H460 [15], 24.53%; in the assay with NCI-H460 [16], 89.5%; with NCI-H460 [17] it was 100%; in the assay on NCI-H460 [18], 78.16%. Further, the viability at 0.05 µM in the assay with NCI-H460 [4] was found to be 7.16%. The GI50 entry is “Dose-dependent effect” in the assay on NCI-H460 [8]; 2 nM in the assay with NCI-H460 [8] (NCI-H460, 48 h); 2.1 nM with NCI-H460 [9]. Further, the viability at 0.5 µM in the assay on NCI-H460 [10] was 5.81%. For the same molecule, the viability at 0.001 µM in the assay with NCI-H460 [11] came to 77.8%. Also, in the assay on NCI-H460 [21], the “Ratio IC50” value was determined as 4. Further, the viability at 1 µM with NCI-H460 [13] is 5.46%. Also, half-maximal inhibition in the assay on NCI-H460 [14] (IC50) required 51.7 nM. Further, the viability at 0.01 µM in the assay with NCI-H460 [19] came to 11.8%. Further, in the assay on NCI-H460 [20], the viability at 0.1 µM came to 6.11%.
